Results taken from ChEMBL document CHEMBL4261538, “Synthesis and molecular docking studies of xanthone attached amino acids as potential antimicrobial and anti-inflammatory agents” (Medchemcomm, 2017).
In brackets after ≈: the same amount, converted by molar mass.

What was measured:
[1] = test system: Fusarium oxysporum; assay: Antifungal activity against Fusarium oxysporum incubated for 48 to 72 hrs by microdilution method; type: functional
Summary of the method: (§1)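 Sabouraud agar plates inoculated with fungal suspension at 10⁵ CFU mL⁻¹ plus serially diluted compounds and bavistin reference, both in DMSO. Incubated at 25 °C for 48–72 h. MIC is the lowest concentration completely inhibiting growth. Values are means of three determinations.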

[2] = test system: Staphylococcus aureus; assay: Induction of cell membrane damage in Staphylococcus aureus assessed as cell content leakage at MIC by spectrophotometric method; type: functional, organism-based; conditions: TDE = time-dependent effect
Summary of the method: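 Log-phase S. aureus inoculated into 0.1% sterile peptone water, with an untreated control, and held at 37 °C for 0, 30, 60 and 120 min. 1 mL of broth centrifuged and supernatant OD read at 260 nm to measure released DNA. Run in triplicate, repeated three times.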

[3] = test system: Aspergillus niger; assay: Antifungal activity against Aspergillus niger at 75 ug/ml incubated for 48 hrs by agar well diffusion method; type: functional; conditions: read-out: DIZ
Summary of the method: (§2)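 Compounds dissolved in DMSO at 5 mg mL⁻¹ and 5–20 µL added to 6 mm wells, giving 25, 50, 75, 100 µg per well. Bavistin was the positive control and DMSO the negative control. Plates incubated at 28 °C for 48 h, then inhibition zone diameter (mm) measured. Values are means of three determinations.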

[4] = test system: Fusarium oxysporum; assay: Antifungal activity against Fusarium oxysporum at 100 ug/ml incubated for 48 hrs by agar well diffusion method; type: functional; conditions: read-out: DIZ; summary of the method: as §2
[5] = test system: Bacillus subtilis; assay: Antibacterial activity against Bacillus subtilis at 50 ug/ml incubated for 24 hrs by agar well diffusion method; type: functional; conditions: read-out: DIZ
Summary of the method: (§3)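 Bacteria grown in nutrient broth at 37 °C for 24 h, then subcultured at room temperature. Compounds dissolved in DMSO at 5 mg mL⁻¹ and 5–20 µL added to 6 mm wells, giving 25, 50, 75, 100 µg per well. Gentamicin was the positive control and DMSO the negative control. Plates held at 37 °C for 24 h, then inhibition zone diameter (mm) measured. Values are means of three determinations.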

[6] = test system: Escherichia coli; assay: Antibacterial activity against Escherichia coli at 50 ug/ml incubated for 24 hrs by agar well diffusion method; type: functional; conditions: read-out: DIZ; summary of the method: as §3
[7] = test system: Fusarium oxysporum; assay: Antifungal activity against Fusarium oxysporum at 75 ug/ml incubated for 48 hrs by agar well diffusion method; type: functional; conditions: read-out: DIZ; summary of the method: as §2
[8] = test system: Klebsiella pneumoniae; assay: Antibacterial activity against Klebsiella pneumoniae incubated for 24 hrs by microdilution method; type: functional
[9] = test system: Aspergillus niger; assay: Antifungal activity against Aspergillus niger incubated for 48 to 72 hrs by microdilution method; type: functional; summary of the method: as §1
[10] = test system: Aspergillus niger; assay: Antifungal activity against Aspergillus niger at 50 ug/ml incubated for 48 hrs by agar well diffusion method; type: functional; conditions: read-out: DIZ; summary of the method: as §2
[11] = test system: Fusarium oxysporum; assay: Antifungal activity against Fusarium oxysporum at 25 ug/ml incubated for 48 hrs by agar well diffusion method; type: functional; conditions: read-out: DIZ; summary of the method: as §2
[12] = test system: Klebsiella pneumoniae; assay: Antibacterial activity against Klebsiella pneumoniae at 100 ug/ml incubated for 24 hrs by agar well diffusion method; type: functional; conditions: read-out: DIZ; summary of the method: as §3
[13] = test system: Aspergillus niger; assay: Antifungal activity against Aspergillus niger at 25 ug/ml incubated for 48 hrs by agar well diffusion method; type: functional; conditions: read-out: DIZ; summary of the method: as §2
[14] = test system: Candida albicans; assay: Antifungal activity against Candida albicans at 25 ug/ml incubated for 48 hrs by agar well diffusion method; type: functional; conditions: read-out: DIZ; summary of the method: as §2
[15] = test system: Escherichia coli; assay: Antibacterial activity against Escherichia coli at 75 ug/ml incubated for 24 hrs by agar well diffusion method; type: functional; conditions: read-out: DIZ; summary of the method: as §3
[16] = test system: Klebsiella pneumoniae; assay: Antibacterial activity against Klebsiella pneumoniae at 25 ug/ml incubated for 24 hrs by agar well diffusion method; type: functional; conditions: read-out: DIZ; summary of the method: as §3
[17] = test system: Escherichia coli; assay: Antibacterial activity against Escherichia coli at 100 ug/ml incubated for 24 hrs by agar well diffusion method; type: functional; conditions: read-out: DIZ; summary of the method: as §3
[18] = test system: Staphylococcus aureus; assay: Antibacterial activity against Staphylococcus aureus at 75 ug/ml incubated for 24 hrs by agar well diffusion method; type: functional; conditions: read-out: DIZ; summary of the method: as §3
[19] = test system: Erythrocyte; assay: Anti-inflammatory activity in human RBC assessed as inhibition of hypotonic solution-induced hemolysis after 10 mins by spectrophotometric method; type: functional, cell-based
Summary of the method: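 Human blood (heparinized) washed with 0.9% saline, packed cells made into a 40% v/v stock in isotonic phosphate buffer (154 mM NaCl, 10 mM sodium phosphate, pH 7.4). Stock RBC mixed with hypotonic buffer (50 mM NaCl, 10 mM phosphate, pH 7.4) plus sample at 20–100 µg mL⁻¹.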

[20] = test system: Bacillus subtilis; assay: Antibacterial activity against Bacillus subtilis at 100 ug/ml incubated for 24 hrs by agar well diffusion method; type: functional; conditions: read-out: DIZ; summary of the method: as §3
[21] = test system: Klebsiella pneumoniae; assay: Antibacterial activity against Klebsiella pneumoniae at 50 ug/ml incubated for 24 hrs by agar well diffusion method; type: functional; conditions: read-out: DIZ; summary of the method: as §3
[22] = test system: Staphylococcus aureus; assay: Antibacterial activity against Staphylococcus aureus incubated for 24 hrs by microdilution method; type: functional
[23] = test system: Escherichia coli; assay: Antibacterial activity against Escherichia coli incubated for 24 hrs by microdilution method; type: functional
[24] = test system: Klebsiella pneumoniae; assay: Antibacterial activity against Klebsiella pneumoniae at 75 ug/ml incubated for 24 hrs by agar well diffusion method; type: functional; conditions: read-out: DIZ; summary of the method: as §3
[25] = test system: Aspergillus niger; assay: Antifungal activity against Aspergillus niger at 100 ug/ml incubated for 48 hrs by agar well diffusion method; type: functional; conditions: read-out: DIZ; summary of the method: as §2
[26] = test system: Bacillus subtilis; assay: Antibacterial activity against Bacillus subtilis at 75 ug/ml incubated for 24 hrs by agar well diffusion method; type: functional; conditions: read-out: DIZ; summary of the method: as §3
[27] = test system: Candida albicans; assay: Antifungal activity against Candida albicans incubated for 48 to 72 hrs by microdilution method; type: functional; summary of the method: as §1
[28] = test system: Candida albicans; assay: Antifungal activity against Candida albicans at 75 ug/ml incubated for 48 hrs by agar well diffusion method; type: functional; conditions: read-out: DIZ; summary of the method: as §2
[29] = test system: Staphylococcus aureus; assay: Antibacterial activity against Staphylococcus aureus at 50 ug/ml incubated for 24 hrs by agar well diffusion method; type: functional; conditions: read-out: DIZ; summary of the method: as §3
[30] = test system: Bacillus subtilis; assay: Antibacterial activity against Bacillus subtilis at 25 ug/ml incubated for 24 hrs by agar well diffusion method; type: functional; conditions: read-out: DIZ; summary of the method: as §3
[31] = test system: Bacillus subtilis; assay: Antibacterial activity against Bacillus subtilis incubated for 24 hrs by microdilution method; type: functional
[32] = test system: Candida albicans; assay: Antifungal activity against Candida albicans at 50 ug/ml incubated for 48 hrs by agar well diffusion method; type: functional; conditions: read-out: DIZ; summary of the method: as §2
[33] = test system: Candida albicans; assay: Antifungal activity against Candida albicans at 100 ug/ml incubated for 48 hrs by agar well diffusion method; type: functional; conditions: read-out: DIZ; summary of the method: as §2
[34] = test system: Staphylococcus aureus; assay: Antibacterial activity against Staphylococcus aureus at 100 ug/ml incubated for 24 hrs by agar well diffusion method; type: functional; conditions: read-out: DIZ; summary of the method: as §3
[35] = test system: Escherichia coli; assay: Antibacterial activity against Escherichia coli at 25 ug/ml incubated for 24 hrs by agar well diffusion method; type: functional; conditions: read-out: DIZ; summary of the method: as §3
[36] = test system: Staphylococcus aureus; assay: Antibacterial activity against Staphylococcus aureus at 25 ug/ml incubated for 24 hrs by agar well diffusion method; type: functional; conditions: read-out: DIZ; summary of the method: as §3
[37] = test system: Fusarium oxysporum; assay: Antifungal activity against Fusarium oxysporum at 50 ug/ml incubated for 48 hrs by agar well diffusion method; type: functional; conditions: read-out: DIZ; summary of the method: as §2

Compound	MIC [1] [µg/mL]	Activity [2]	zone of inhibition at 75 µg/mL [3] [mm]	zone of inhibition at 100 µg/mL [4] [mm]	zone of inhibition at 50 µg/mL [5] [mm]	zone of inhibition at 50 µg/mL [6] [mm]	zone of inhibition at 75 µg/mL [7] [mm]	MIC [8] [µg/mL]	MIC [9] [µg/mL]	zone of inhibition at 50 µg/mL [10] [mm]	zone of inhibition at 25 µg/mL [11] [mm]	zone of inhibition at 100 µg/mL [12] [mm]	zone of inhibition at 25 µg/mL [13] [mm]	zone of inhibition at 25 µg/mL [14] [mm]	zone of inhibition at 75 µg/mL [15] [mm]	zone of inhibition at 25 µg/mL [16] [mm]	zone of inhibition at 100 µg/mL [17] [mm]	zone of inhibition at 75 µg/mL [18] [mm]	IC50 [19] [µg/mL]	zone of inhibition at 100 µg/mL [20] [mm]	also measured
Cl.O=C(Oc1ccc2c(=O)c3ccccc3oc2c1)[C@@H]1CCCN1	28	Tde	30	35	26	25	29	26	27	24	20	38	17	16	32	18	39	31	36	37	zone of inhibition at 50 µg/mL [21]: 28 mm; MIC [22]: 26 µg/mL; MIC [23]: 24 µg/mL; zone of inhibition at 75 µg/mL [24]: 33 mm; zone of inhibition at 100 µg/mL [25]: 33 mm; zone of inhibition at 75 µg/mL [26]: 32 mm; MIC [27]: 28 µg/mL; zone of inhibition at 75 µg/mL [28]: 27 mm; zone of inhibition at 50 µg/mL [29]: 27 mm; zone of inhibition at 25 µg/mL [30]: 18 mm; MIC [31]: 25 µg/mL; zone of inhibition at 50 µg/mL [32]: 22 mm; zone of inhibition at 100 µg/mL [33]: 34 mm; zone of inhibition at 100 µg/mL [34]: 35 mm; zone of inhibition at 25 µg/mL [35]: 20 mm; zone of inhibition at 25 µg/mL [36]: 20 mm; zone of inhibition at 50 µg/mL [37]: 24 mm
Cl.N[C@@H](Cc1c[nH]c2ccccc12)C(=O)Oc1ccc2c(=O)c3ccccc3oc2c1	20	Tde	40	42	32	31	37	22	21	31	25	44	28	26	38	23	43	37	26	43	zone of inhibition at 50 µg/mL [21]: 30 mm; MIC [22]: 16 µg/mL; MIC [23]: 15 µg/mL; zone of inhibition at 75 µg/mL [24]: 37 mm; zone of inhibition at 100 µg/mL [25]: 46 mm; zone of inhibition at 75 µg/mL [26]: 36 mm; MIC [27]: 20 µg/mL; zone of inhibition at 75 µg/mL [28]: 39 mm; zone of inhibition at 50 µg/mL [29]: 31 mm; zone of inhibition at 25 µg/mL [30]: 26 mm; MIC [31]: 16 µg/mL; zone of inhibition at 50 µg/mL [32]: 33 mm; zone of inhibition at 100 µg/mL [33]: 44 mm; zone of inhibition at 100 µg/mL [34]: 42 mm; zone of inhibition at 25 µg/mL [35]: 26 mm; zone of inhibition at 25 µg/mL [36]: 24 mm; zone of inhibition at 50 µg/mL [37]: 32 mm
CC(C)(C)OC(=O)N[C@@H](Cc1ccccc1)C(=O)Oc1ccc2c(=O)c3ccccc3oc2c1	27 (≈ 58.8 µM)	Tde	35	32	26	25	27	26 (≈ 56.6 µM)	28 (≈ 60.9 µM)	28	14	37	17	22	32	20	34	31	38 (≈ 82.7 µM)	36	zone of inhibition at 50 µg/mL [21]: 27 mm; MIC [22]: 25 µg/mL (≈ 54.4 µM); MIC [23]: 22 µg/mL (≈ 47.9 µM); zone of inhibition at 75 µg/mL [24]: 33 mm; zone of inhibition at 100 µg/mL [25]: 40 mm; zone of inhibition at 75 µg/mL [26]: 33 mm; MIC [27]: 30 µg/mL (≈ 65.3 µM); zone of inhibition at 75 µg/mL [28]: 32 mm; zone of inhibition at 50 µg/mL [29]: 25 mm; zone of inhibition at 25 µg/mL [30]: 17 mm; MIC [31]: 26 µg/mL (≈ 56.6 µM); zone of inhibition at 50 µg/mL [32]: 27 mm; zone of inhibition at 100 µg/mL [33]: 38 mm; zone of inhibition at 100 µg/mL [34]: 34 mm; zone of inhibition at 25 µg/mL [35]: 16 mm; zone of inhibition at 25 µg/mL [36]: 18 mm; zone of inhibition at 50 µg/mL [37]: 22 mm
